Data from ChEMBL document CHEMBL3132758, “Synthesis, Activity and Structure-Activity Relationship of Noroviral Protease Inhibitors” (Medchemcomm, 2013).
Calls of active or inactive are those of the source. The calls are words filed in the database; no cut-off is given here. Non-standard residues stand in square brackets, D forms with d. Residues, ends and D or L forms follow the SMILES beside them. *: point of attachment. Pyrrolidide = C1CCN(*)C1; Cbz = O=C(OCc1ccccc1)*; Dap = NC[C@H](N)C(=O)O

Experiments:
[1] = (§1) Inhibition of Norwalk virus recombinant His6-tagged protease using EDANS-EPDFHLQGPEDLAK-Dabcyl as substrate preincubated for 45 mins followed by substrate addition measured every 1 min for 30 mins by FRET analysis
Procedure, shortened: (§2)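 Protease purified on Ni-NTA, used at 0.5 μM final. Preincubated with inhibitor (0, 0.05, 0.2, 1, 5, 20, 100, 150 μM) in 50 mM NaH2PO4 pH 8, 50 mM NaCl, 5 mM TCEP, room temperature. Substrate added to 30 μM final. Fluorescence read at ex 360/em 460 nm at 37 °C. Ki derived from initial velocities by Morrison tight-binding fit.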

Norwalk virus = experiment: as §1; procedure, shortened: as §2
[2] = Selectivity ratio of Ki for Houston virus recombinant His6-tagged protease to Ki for Norwalk virus recombinant His6-tagged protease
[3] = Inhibition of Houston virus recombinant His6-tagged protease using EDANS-EPDFHLQGPEDLAK-Dabcyl as substrate preincubated for 45 mins followed by substrate addition measured every 1 min for 30 mins by FRET analysis; parameters: species or system genotype 2; procedure, shortened: as §2

Q: With `CC(=O)[C@H](CCC(=O)N(C)C)NC(=O)[C@H](Cc1ccccc1)NC(=O)[C@H](CC(C)C)NC(=O)OCc1ccccc1` as the compound, how does the Ki [1] read?
A: 150 µM

Q: Which Ki [1] does the source give for `CC(C)C[C@H](NC(=O)OCc1ccccc1)C(=O)N[C@@H](Cc1ccccc1)C(=O)N[C@H](C=O)CCC(=O)NC1CC1` here?
A: 1.4 µM

Q: Which inhibition (Norwalk virus) does the source give for `CCOC(=O)/C=C/[C@H](CCC(=O)N(C)C)NC(=O)[C@H](Cc1ccccc1)NC(=O)[C@H](CC(C)C)NC(=O)OCc1ccccc1` here?
A: inactive

Q: Which inhibition (Norwalk virus) does the source give for `CCOC(=O)/C=C/[C@H](CCC(N)=O)NC(=O)[C@H](Cc1ccccc1)NC(=O)[C@H](CC(C)C)NC(=O)OCc1ccccc1` here?
A: inactive

Q: Which inhibition (Norwalk virus) does the source give for `CCOC(=O)/C=C/[C@H](CNC(C)=O)NC(=O)[C@H](Cc1ccccc1)NC(=O)[C@H](CC(C)C)NC(=O)OCc1ccccc1` here?
A: inactive

Q: Which Ki [1] does the source give for `CC(=O)N[C@@H](CC(C)C)C(=O)N[C@@H](Cc1ccccc1)C(=O)N[C@H](C=O)CCC(=O)N(C)C` (Ac-Leu-Phe-Glu(NMe2)-aldehyde) here?
A: 39 µM

Q: For `CC(C)C[C@H](NC(=O)[C@H](C)NC(=O)OCc1ccccc1)C(=O)N[C@H](C=O)CCC(=O)N(C)C` (Cbz-Ala-Leu-Glu(NMe2)-aldehyde), which Ratio Ki [2] is on record?
A: 10

Q: And the Ki [3]?
A: 4.6 µM

Q: What about the Ki [1] of the same compound?
A: 0.59 µM

Q: For `CN(C)C(=O)CC[C@@H](C=O)NC(=O)[C@H](Cc1ccccc1)NC(=O)[C@H](CC(N)=O)NC(=O)OCc1ccccc1` (Cbz-Asn-Phe-Glu(NMe2)-aldehyde), which Ki [1] is on record?
A: 1.6 µM

Q: Which Ratio Ki [2] does the source give for `CC(C)C[C@H](NC(=O)[C@H](CCC(N)=O)NC(=O)OCc1ccccc1)C(=O)N[C@H](C=O)CCC(=O)N(C)C` (Cbz-Gln-Leu-Glu(NMe2)-aldehyde) here?
A: 10

Q: And the Ki [3]?
A: 4.3 µM

Q: And the Ki [1]?
A: 0.31 µM

Q: With `CC(C)C[C@H](NC(=O)[C@H](Cc1c[nH]cn1)NC(=O)OCc1ccccc1)C(=O)N[C@H](C=O)CCC(=O)N(C)C` (Cbz-His-Leu-Glu(NMe2)-aldehyde) as the compound, how does the Ki [1] read?
A: 1.9 µM

Q: With `CNC(=O)CC[C@@H](C=O)NC(=O)[C@H](Cc1ccccc1)NC(=O)[C@H](CC(C)C)NC(=O)OCc1ccccc1` (Cbz-Leu-Phe-Glu(NHMe)-aldehyde) as the compound, how does the Ki [1] read?
A: 5.1 µM

Q: With `CC(C)C[C@H](NC(=O)OCc1ccccc1)C(=O)N[C@@H](Cc1ccccc1)C(=O)N[C@H](C=O)CCC(=O)N(C)C` (Cbz-Leu-Phe-Glu(NMe2)-aldehyde) as the compound, how does the Ratio Ki [2] read?
A: 60

Q: And the Ki [3]?
A: 7.5 µM

Q: And the Ki [1]?
A: 0.12 µM

Q: With `CC(C)C[C@H](NC(=O)OCc1ccccc1)C(=O)N[C@@H](Cc1ccccc1)C(=O)N[C@H](C=O)CCC(=O)N1CCCC1` (Cbz-Leu-Phe-Glu(Pyrrolidide)-aldehyde) as the compound, how does the Ki [1] read?
A: 0.075 µM

Q: Which Ratio Ki [2] does the source give for `CC(=O)NC[C@@H](C=O)NC(=O)[C@H](Cc1ccccc1)NC(=O)[C@H](CC(C)C)NC(=O)OCc1ccccc1` (Cbz-Leu-Phe-[Dap](Ac)-aldehyde) here?
A: 10

Q: What about the Ki [3] of the same compound?
A: 14 µM

Q: What about the Ki [1] of the same compound?
A: 1.5 µM

Q: Which Ki [1] does the source give for `CC(C)C[C@H](NC(=O)OCc1ccccc1)C(=O)N1CCC[C@H]1C(=O)N[C@H](C=O)CCC(=O)N(C)C` (Cbz-Leu-Pro-Glu(NMe2)-aldehyde) here?
A: 46 µM

Q: With `CC(C)[C@H](NC(=O)OCc1ccccc1)C(=O)N1CCC[C@H]1C(=O)N[C@H](C=O)CCC(=O)N(C)C` (Cbz-Val-Pro-Glu(NMe2)-aldehyde) as the compound, how does the Ki [1] read?
A: 8.2 µM
